Mdm2-MdmX inh: inhibitors of human Mdm2/MdmX interaction. O15151+Q00987. SaOS-2 split-luciferase Mdm2/MdmX complementation, luminescence. inhibition, % at 8 µM. 3% of 330,000 active;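 active = inhibition of at least 50% at 8 µM in the primary screen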
T cruzi inh: blocks replication of Trypanosoma cruzi. T. cruzi beta-gal in NIH3T3, luminescence, 90 h. inhibition, % (test concentration not listed). 1.4% of 300,000 active. AID 1885;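 active = mean inhibition across valid replicates above about 55%, limit read from the data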;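 also: signal also drops with host cell toxicity which is not excluded here; higher percent means less beta-gal luminescence so fewer parasites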
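Assay system: NIH/3T3 fibroblasts plus reporter T. cruzi. Amount: NIH/3T3 cells, 5,000 per well. Buffer or medium: DMEM, 2% fetal bovine serum. Doses: compound pinned at 50 nL/well, DMSO. Schedule: ≥90 h infection period, 3 h prior cell attachment. Signal: luminescent β-galactosidase signal after 60 min lysis. Read-out: parasite load inhibition, %.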
Beta cell apopt: blocks beta cell apoptosis; AID 435005; 0.8% of 300,000 active; INS-1E cytokine-induced death, ATP luminescence, 48 h; percent of positive-control rescue, neutral wells zero; protection from apoptosis, % (concentration not given with the values);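 active = Every replicate reaches about 75%, or at least half do and their mean reaches it too, limit read from the data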;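 also: higher means more ATP so stronger rescue from cytokine killing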
Calb FLC: C. albicans growth modulation with fluconazole; C. albicans CaCi-2 (fluconazole-resistant clinical isolate) + fluconazole, Alamar Blue growth, 48 h; growth inhibition, % (no concentration beside the values); 0.57% of 300,000 active;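 active = growth inhibition above about 58% in most replicates, limit read from the data, passing the limit was not always enough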;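 also: all wells also contain fluconazole at 8 µg/ml as a sub-toxic cotreatment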
CSC inhib: cancer stem cell inhibition | cancer stem cell-like cells viability, luminescence | inhibition, % at 7.5 µM | AID 2717 | 1.1% of 300,000 active; in the data active = inhibition above about 75%; tested in HMLE shEcad cells
NALP3 yeast inh: blocks the NALP3 inflammasome reconstituted in yeast; Yeast reconstituted NLRP3/ASC/caspase-1, beta-gal luminescence, 24 h; inhibition, % at 10 µM; 0.39% of 330,000 active; AID 2825;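 active = inhibition of 50% or more; inactive = inhibition below 50%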
Mdm2 MdmX conf: human Mdm2/MdmX binding inhibition, confirmed; shares compounds with Mdm2-MdmX inh; luminescent assay; inhibition, % at 8 µM; 55% of 10,000 active; AID 489028; in the data active = inhibition above about 40%
Full FLuc ctr: full-length luciferase inhibition in Mdm2/MdmX counter-screen; 77% of 6,200 active; inhibition, % at 8 µM; SaOS-2 full-length luciferase counterscreen, luminescence; shares compounds with Mdm2-MdmX inh;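 active = mean inhibition at 8 µM reaching about 37%, which flags the compound as non-specific, limit read from the data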;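 also: p53-null SaOS-2 cells with luciferase driven by a doxycycline-inducible promoter; compound on cells about two nights before reading with doxycycline added after day one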
Large screens that a line does not name were inactive (follow-up assays come after a bar, where shown). In the library only some 5.3% were active in any assay of this set; here they are far more common.

CC(C)OC(=O)CC(=O)CSc1nc(-c2ccc(F)cc2)cc(-c2ccccc2)c1C#N	none
Cc1cc(NC(=O)c2cnn3c(C(F)(F)F)cc(-c4ccc(Br)cc4)nc23)no1	none
c1ccc(Cn2nnc3c(NCc4ccc5c(c4)OCO5)nc(C4CC4)nc32)cc1	none
CCN(CC)c1ccc2c(c1)OC(N)=C(C#N)C2c1cccnc1 (centres undefined)	Mdm2-MdmX inh 66 | Mdm2 MdmX conf 60 | Full FLuc ctr 92
COc1ccc(C(=O)Oc2cc(/C=N/NC(N)=S)ccc2OC)cc1	none (no result: Beta cell apopt)
CCc1c(-c2ccccc2)nc2sc3c(c2c1N)CCCC3	Mdm2-MdmX inh 72, T cruzi inh 55 | Mdm2 MdmX conf inactive
COc1ccc(C(CNc2ncnc3sc(C)c(C)c23)N(C)C)cc1 (centres undefined)	none
CCn1c(SCC(=O)Nc2ccc(NC(C)=O)cc2)nc2c([nH]c3ccccc32)c1=O	Mdm2-MdmX inh 52.5 | Mdm2 MdmX conf 43.7 | Full FLuc ctr 44.1
CN(C)CC/C=C1/c2ccc(F)cc2Sc2ccc(Cl)cc21	none
CCN(C[C@H]1N[C@@](CC)(C(=O)OC)[C@H]2C(=O)N(Cc3ccccc3)C(=O)[C@@H]12)S(=O)(=O)c1ccc(C(C)(C)C)cc1	Mdm2-MdmX inh 69 (no result: T cruzi inh, Calb FLC, CSC inhib) | Mdm2 MdmX conf 62 | Full FLuc ctr 52
Cc1nn(CC(=O)NCCCN2CCC(Cc3ccccc3)CC2)c(=O)c2cc(-c3ccccc3)nn12	Mdm2-MdmX inh 96 | Mdm2 MdmX conf 69 | Full FLuc ctr 41
CCCCCCCC(=O)NNC(=O)c1c(O)c2ccccc2n(CC)c1=O	none
O=C(CCN1C(=O)/C(=C/c2ccccc2)SC1=S)N1CCCCCC1	Mdm2-MdmX inh 95 | Mdm2 MdmX conf 77 | Full FLuc ctr 52
CC(=O)N1[C@@H]2CC3C4CC=C5C[C@@H](O)CC[C@]5(C)C4CC[C@]3(C)[C@@]21C(C)=O (some centres undefined)	none
Cc1ccc(NC(=O)[C@H](Cc2c[nH]c3ccccc23)NC(=O)[C@@H]2Cc3ccccc3CN2)c(C)c1	Mdm2-MdmX inh 97 | Mdm2 MdmX conf 82 | Full FLuc ctr 49
N#CC1=C(N)SC(N)=C(C#N)C1C1C=CCCC1 (centres undefined)	none
Cc1nc2ccccc2nc(C)c1=NOCC(=O)N(c1ccccc1)C(C)C	none
CCOC(=O)c1ccc(N2C(=O)C(C)=C(C)C2=O)cc1	Mdm2-MdmX inh 62 | Mdm2 MdmX conf inactive
COc1ccc(C2NCCc3c2[nH]c2ccccc32)cc1COc1ccc(F)cc1 (centres undefined)	Mdm2-MdmX inh 69, Beta cell apopt 104, CSC inhib inconclusive | Mdm2 MdmX conf inactive
C=CCS(=O)(=O)c1nc2ccccc2s1	Mdm2-MdmX inh 62.5 | Mdm2 MdmX conf inactive | Full FLuc ctr 42.2
Cc1ccc(C)c2[nH]c(=O)c(CN(CCN3CCCC3)C(=O)Nc3cccc(Cl)c3)cc12	Mdm2-MdmX inh 55.4 (no result: CSC inhib) | Mdm2 MdmX conf inactive | Full FLuc ctr 38.1
CCOC(=O)c1c(C)[nH]c(C)c1S(=O)(=O)NCCN1CCN(c2cc(Cl)ccc2C)CC1	Mdm2-MdmX inh 59.0 | Mdm2 MdmX conf inactive
O=C(Nc1ccncc1)Nc1cccc(C(F)(F)F)c1	none
CCCc1cc(=O)[nH]c(SCc2nc3ccccc3o2)n1	none
C#CCn1c(C)cc(C)c(S(=O)(=O)c2ccccc2)c1=O	none
Cc1ccc(-c2cc(C(F)F)n3ncc(C(=O)Nc4ccc(S(=O)(=O)Nc5ccccc5C)cc4)c3n2)cc1	Mdm2-MdmX inh 54 | Mdm2 MdmX conf inactive
CCc1cc(C(=O)c2ccc(C)cc2)c(NC(=O)CCl)s1	none
COc1cccc(-c2nnc(Nc3nc4c(F)cccc4s3)o2)c1	none
COC(=O)c1ccc(C2c3c(n[nH]c3C)C(=O)N2c2ccc(C)cc2)cc1 (centres undefined)	Mdm2-MdmX inh 74.0 | Mdm2 MdmX conf 47.4 | Full FLuc ctr 43.4
COc1ccc(/C=N/NC(=O)c2ccc3ccccc3c2)cc1OS(=O)(=O)c1ccc(NC(C)=O)cc1	Mdm2-MdmX inh 68 (no result: Beta cell apopt, CSC inhib) | Mdm2 MdmX conf 55 | Full FLuc ctr 58
COc1ccc(NC(=O)C(=O)NCC2CCCN2S(=O)(=O)c2ccc(C)cc2)cc1 (centres undefined)	Mdm2-MdmX inh 66.3 (no result: Beta cell apopt) | Mdm2 MdmX conf 78.5 | Full FLuc ctr 104.3
CCC(=O)/C=C1/Sc2ccc(OC)cc2N1CCO	none
O=C(C1CCCCC1)N1CCC(c2nc3ccccc3[nH]2)CC1	none
Cc1cccc2sc(N(CCCN(C)C)C(=O)c3ccc(S(=O)(=O)N4CCc5ccccc5C4)cc3)nc12	Mdm2-MdmX inh 64 | Mdm2 MdmX conf inactive
CCc1nc2ccc(C(=O)N3CCN(c4cccc(OC)c4)CC3)cc2nc1CC	Mdm2-MdmX inh 63.6 | Mdm2 MdmX conf inactive | Full FLuc ctr 62.6
C=CCSc1nc(N)c(C#N)c(-c2ccc(C)cc2)c1C#N	Calb FLC inconclusive (no result: Beta cell apopt)
O=S(=O)(Nc1cccc2ccccc12)c1ccccc1	none (no result: Beta cell apopt, CSC inhib)
Cc1ccc2nc(SCc3cn4cccnc4n3)[nH]c2c1	none
O=C(N/N=C/c1ccco1)c1cccc(N2CCCC2=O)c1	none
CCOc1cc(/C=C2/NC(=O)N(CC(=O)Nc3cccc(C)c3)C2=O)ccc1O	none
Clc1ccc(-c2csc(N/N=C/c3ccco3)n2)cc1	none
CC(=O)N(Cc1ccc(F)cc1)C1=C(NCCc2ccccc2)C(=O)c2ccccc2C1=O	Mdm2-MdmX inh 80, Beta cell apopt 106, Calb FLC 87 | Mdm2 MdmX conf 85 | Full FLuc ctr 52
Clc1ccccc1-c1nnc2sc(-c3ccncc3)nn12	none
Cc1ccc(/C=C/C(=O)Nn2cnnc2)cc1	none
COc1ccc(C(=O)N/N=C/c2ccc3cccc(OCc4ccccc4)c3n2)cc1	Mdm2-MdmX inh 59.3 | Mdm2 MdmX conf inactive
COc1cc2c(cc1OC)CN(CCC(=O)c1ccc(Br)cc1)CC2	none
CCn1cc(CN2CCCC(C(=O)Nc3cccc(-c4cc5ccccc5[nH]4)c3)C2)c(C)n1 (centres undefined)	none
O=C(CCc1ccccc1)NNC(=O)Nc1ccc(Cl)cc1	none (no result: Beta cell apopt, CSC inhib)
COc1cccc2sc(Nc3nc(-c4ccncc4)cs3)nc12	Mdm2-MdmX inh 61, T cruzi inh 76 | Mdm2 MdmX conf 46 | Full FLuc ctr 51
COc1ccc(C2NC(C(=O)O)Cc3c2[nH]c2ccccc32)cc1CN1CCN(c2ccc(F)cc2)CC1 (centres undefined)	none
Cc1cc(C)c2sc(N(CCCN(C)C)C(=O)c3ccc(S(=O)(=O)N4CCCc5ccccc54)cc3)nc2c1	Mdm2-MdmX inh 99, T cruzi inh 60, CSC inhib 101 (no result: Beta cell apopt) | Mdm2 MdmX conf 57 | Full FLuc ctr 73
COc1ccc(/C=C/C(=O)N(C)CC(=O)Nc2cccc(F)c2)cc1S(=O)(=O)N1CCCCC1	Mdm2-MdmX inh 52 (no result: T cruzi inh, Beta cell apopt, Calb FLC, CSC inhib) | Mdm2 MdmX conf 55 | Full FLuc ctr 69
Cc1ccc(C2CC(c3cccc(C)c3)n3ncnc3N2)cc1 (centres undefined)	none

Screening data as filed in PubChem BioAssay.
